Source: ChEMBL document CHEMBL3232879, “4,5,6,7-Tetrahydro-isoxazolo-[4,5-c]-pyridines as a new class of cytotoxic Hsp90 inhibitors” (Eur J Med Chem, 2014)

Assays:
Histone deacetylase 1 = Histone deacetylase 1 (Homo sapiens, UniProt Q13547); assay: Inhibition of human HDAC-1 using RHKK(Ac) as substrate
NCI-H460 = assay: Cytotoxicity against human NCI-H460 cells assessed as growth inhibition after 72 hrs by sulforhodamine B assay; type: functional, cell-based; details: NCI-H460, 72 h
In short: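 Log-phase NCI-H460 cells seeded, drug added 24 h later, exposed 72 h. Survival read by sulforhodamine B staining. IC50 fitted by curve analysis as the concentration halving cell number relative to untreated controls.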

[1] = molecular target: Heat shock protein HSP 90-alpha (Homo sapiens, UniProt P07900); assay: Displacement of GM-FTC from Hsp90-alpha (unknown origin) after 4 hrs by fluorescence polarization assay
Histone deacetylase 2 = Histone deacetylase 2 (Homo sapiens, UniProt Q92769); assay: Inhibition of human HDAC-2 using RHKK(Ac) as substrate
Sequence of Histone deacetylase 2 (Q92769 whole entry): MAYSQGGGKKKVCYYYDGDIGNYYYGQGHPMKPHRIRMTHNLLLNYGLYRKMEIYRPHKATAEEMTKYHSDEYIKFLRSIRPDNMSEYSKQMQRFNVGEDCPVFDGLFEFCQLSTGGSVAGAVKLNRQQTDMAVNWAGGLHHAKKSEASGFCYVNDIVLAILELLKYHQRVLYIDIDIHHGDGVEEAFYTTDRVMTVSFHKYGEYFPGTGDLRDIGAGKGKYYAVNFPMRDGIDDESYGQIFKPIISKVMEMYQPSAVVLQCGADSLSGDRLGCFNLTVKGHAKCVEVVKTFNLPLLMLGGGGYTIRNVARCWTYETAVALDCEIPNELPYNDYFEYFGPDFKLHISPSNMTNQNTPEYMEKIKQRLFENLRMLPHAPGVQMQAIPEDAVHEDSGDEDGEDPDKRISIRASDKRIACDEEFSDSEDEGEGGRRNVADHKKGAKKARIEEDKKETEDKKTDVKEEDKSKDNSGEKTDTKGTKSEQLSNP

[2] = molecular target: Histone deacetylase 3/Nuclear receptor corepressor 2 (HDAC3/NCoR2) (Homo sapiens, UniProt O15379); assay: Inhibition of human HDAC-3/NCOR-2 using RHKK(Ac) as substrate; type: protein-complex assay
Sequence of Histone deacetylase 3/Nuclear receptor corepressor 2 (HDAC3/NCoR2) (O15379 whole entry): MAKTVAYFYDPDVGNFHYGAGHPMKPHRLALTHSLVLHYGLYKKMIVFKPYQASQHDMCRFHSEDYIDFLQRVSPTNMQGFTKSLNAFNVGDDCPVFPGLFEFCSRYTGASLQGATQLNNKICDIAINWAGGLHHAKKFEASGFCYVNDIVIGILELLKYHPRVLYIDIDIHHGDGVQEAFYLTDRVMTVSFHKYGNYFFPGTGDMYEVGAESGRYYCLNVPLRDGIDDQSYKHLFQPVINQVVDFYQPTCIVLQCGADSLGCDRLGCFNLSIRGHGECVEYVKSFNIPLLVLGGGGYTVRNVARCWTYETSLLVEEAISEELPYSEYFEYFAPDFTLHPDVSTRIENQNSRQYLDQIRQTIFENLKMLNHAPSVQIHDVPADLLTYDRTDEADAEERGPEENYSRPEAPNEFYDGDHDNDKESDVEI
Sequence of Histone deacetylase 3/Nuclear receptor corepressor 2 (HDAC3/NCoR2) (Q9Y618 whole entry, further chain): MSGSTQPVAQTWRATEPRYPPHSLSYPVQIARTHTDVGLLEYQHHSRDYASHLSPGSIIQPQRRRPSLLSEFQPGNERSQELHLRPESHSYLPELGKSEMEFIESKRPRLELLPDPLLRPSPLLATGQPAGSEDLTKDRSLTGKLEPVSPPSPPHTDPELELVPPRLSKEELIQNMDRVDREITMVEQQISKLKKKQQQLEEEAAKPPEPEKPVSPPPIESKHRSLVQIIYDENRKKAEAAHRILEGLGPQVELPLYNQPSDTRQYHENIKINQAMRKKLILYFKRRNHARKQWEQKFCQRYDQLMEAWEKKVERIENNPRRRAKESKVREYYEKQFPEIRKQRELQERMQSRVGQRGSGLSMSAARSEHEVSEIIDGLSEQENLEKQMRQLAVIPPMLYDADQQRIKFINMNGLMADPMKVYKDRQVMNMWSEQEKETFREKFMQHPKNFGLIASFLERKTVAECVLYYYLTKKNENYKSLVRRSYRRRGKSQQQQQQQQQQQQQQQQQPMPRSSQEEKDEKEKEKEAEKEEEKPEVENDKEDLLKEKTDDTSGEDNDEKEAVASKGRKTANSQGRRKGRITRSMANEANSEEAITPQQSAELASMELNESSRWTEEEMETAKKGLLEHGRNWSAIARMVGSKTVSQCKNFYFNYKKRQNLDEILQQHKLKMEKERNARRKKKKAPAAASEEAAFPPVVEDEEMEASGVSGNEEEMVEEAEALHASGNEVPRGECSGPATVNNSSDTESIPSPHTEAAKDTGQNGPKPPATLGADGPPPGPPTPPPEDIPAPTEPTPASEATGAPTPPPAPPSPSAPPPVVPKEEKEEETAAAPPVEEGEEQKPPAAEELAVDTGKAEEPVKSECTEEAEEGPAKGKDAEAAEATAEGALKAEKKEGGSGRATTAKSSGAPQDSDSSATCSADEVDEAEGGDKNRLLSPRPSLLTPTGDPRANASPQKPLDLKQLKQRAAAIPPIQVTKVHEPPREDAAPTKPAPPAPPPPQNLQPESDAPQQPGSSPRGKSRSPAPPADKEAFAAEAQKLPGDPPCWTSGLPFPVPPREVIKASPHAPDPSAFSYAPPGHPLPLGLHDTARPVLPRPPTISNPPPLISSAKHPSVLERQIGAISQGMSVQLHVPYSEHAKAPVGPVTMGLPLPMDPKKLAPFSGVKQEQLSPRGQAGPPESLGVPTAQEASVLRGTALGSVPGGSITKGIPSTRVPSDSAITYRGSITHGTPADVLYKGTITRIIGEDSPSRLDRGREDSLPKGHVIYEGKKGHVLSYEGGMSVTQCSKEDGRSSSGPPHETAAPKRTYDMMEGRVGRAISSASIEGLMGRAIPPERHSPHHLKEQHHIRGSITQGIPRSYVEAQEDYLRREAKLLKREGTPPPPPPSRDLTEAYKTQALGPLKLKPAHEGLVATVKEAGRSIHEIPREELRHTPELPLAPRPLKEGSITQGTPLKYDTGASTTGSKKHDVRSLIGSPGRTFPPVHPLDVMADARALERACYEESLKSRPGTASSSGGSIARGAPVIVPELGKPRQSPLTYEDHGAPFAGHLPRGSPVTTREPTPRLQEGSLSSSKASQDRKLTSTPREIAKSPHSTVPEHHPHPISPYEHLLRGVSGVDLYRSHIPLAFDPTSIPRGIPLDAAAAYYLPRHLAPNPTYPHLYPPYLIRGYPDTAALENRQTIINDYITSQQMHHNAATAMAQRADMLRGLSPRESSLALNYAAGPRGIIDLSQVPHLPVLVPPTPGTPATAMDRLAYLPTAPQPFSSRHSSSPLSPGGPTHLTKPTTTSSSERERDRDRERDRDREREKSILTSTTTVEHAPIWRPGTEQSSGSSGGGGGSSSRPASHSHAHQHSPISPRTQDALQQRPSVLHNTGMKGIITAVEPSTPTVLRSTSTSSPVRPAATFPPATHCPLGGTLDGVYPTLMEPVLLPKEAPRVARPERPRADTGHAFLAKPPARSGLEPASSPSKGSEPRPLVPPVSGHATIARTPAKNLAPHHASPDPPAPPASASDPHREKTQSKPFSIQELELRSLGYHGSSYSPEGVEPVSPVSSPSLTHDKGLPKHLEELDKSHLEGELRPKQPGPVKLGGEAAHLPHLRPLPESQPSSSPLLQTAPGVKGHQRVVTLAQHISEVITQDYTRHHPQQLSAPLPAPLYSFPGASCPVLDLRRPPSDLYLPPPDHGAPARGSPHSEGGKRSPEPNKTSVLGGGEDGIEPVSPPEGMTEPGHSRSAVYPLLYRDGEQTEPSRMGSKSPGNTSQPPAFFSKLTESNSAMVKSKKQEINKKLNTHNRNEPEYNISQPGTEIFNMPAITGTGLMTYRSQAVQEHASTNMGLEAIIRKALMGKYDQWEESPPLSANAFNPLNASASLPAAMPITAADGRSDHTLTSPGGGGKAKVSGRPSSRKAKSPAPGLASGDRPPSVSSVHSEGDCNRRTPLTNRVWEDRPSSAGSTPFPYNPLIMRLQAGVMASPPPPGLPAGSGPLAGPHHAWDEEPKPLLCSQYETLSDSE

Histone deacetylase 4 = Histone deacetylase 4 (Homo sapiens, UniProt P56524); assay: Inhibition of human HDAC-4 using RHKK(Ac) as substrate
Histone deacetylase 5 = Histone deacetylase 5 (Homo sapiens, UniProt Q9UQL6); assay: Inhibition of human HDAC-5 using RHKK(Ac) as substrate
Sequence of Histone deacetylase 5 (Q9UQL6 whole entry): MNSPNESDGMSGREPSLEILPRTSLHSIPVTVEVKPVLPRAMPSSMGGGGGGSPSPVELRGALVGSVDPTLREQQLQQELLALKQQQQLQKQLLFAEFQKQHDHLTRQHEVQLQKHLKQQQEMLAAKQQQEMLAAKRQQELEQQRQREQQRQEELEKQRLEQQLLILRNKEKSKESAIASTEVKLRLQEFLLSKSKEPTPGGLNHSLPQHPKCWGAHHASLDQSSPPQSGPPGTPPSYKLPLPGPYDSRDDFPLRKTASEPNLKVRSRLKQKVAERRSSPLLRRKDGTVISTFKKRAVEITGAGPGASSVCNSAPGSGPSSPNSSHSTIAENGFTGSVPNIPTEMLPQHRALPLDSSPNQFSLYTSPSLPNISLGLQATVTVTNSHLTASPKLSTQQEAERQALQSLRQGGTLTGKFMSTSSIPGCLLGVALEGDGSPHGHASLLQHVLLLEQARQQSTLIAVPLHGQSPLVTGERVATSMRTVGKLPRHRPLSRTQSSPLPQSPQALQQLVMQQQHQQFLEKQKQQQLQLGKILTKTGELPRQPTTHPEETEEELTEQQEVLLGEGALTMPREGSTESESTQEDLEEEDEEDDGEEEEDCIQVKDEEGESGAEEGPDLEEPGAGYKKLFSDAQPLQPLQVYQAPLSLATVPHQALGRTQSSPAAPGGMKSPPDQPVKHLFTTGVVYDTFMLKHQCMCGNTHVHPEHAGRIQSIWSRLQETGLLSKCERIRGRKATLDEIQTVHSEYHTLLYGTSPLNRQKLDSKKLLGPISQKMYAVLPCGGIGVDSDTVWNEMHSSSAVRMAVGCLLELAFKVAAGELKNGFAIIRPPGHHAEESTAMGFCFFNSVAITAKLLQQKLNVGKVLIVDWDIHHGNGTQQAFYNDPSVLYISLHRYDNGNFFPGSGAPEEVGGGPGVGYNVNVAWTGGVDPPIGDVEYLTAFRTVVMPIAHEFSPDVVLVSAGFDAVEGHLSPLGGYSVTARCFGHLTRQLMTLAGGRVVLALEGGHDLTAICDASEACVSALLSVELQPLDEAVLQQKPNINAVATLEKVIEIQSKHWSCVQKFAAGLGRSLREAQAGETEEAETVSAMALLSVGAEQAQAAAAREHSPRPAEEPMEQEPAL

Histone deacetylase 7 = molecular target: T1, Histone deacetylase 7 (Homo sapiens, UniProt Q8WUI4); assay: Inhibition of human HDAC-7 using RHKK(Ac) as substrate
T1 sequence (Q8WUI4 whole entry): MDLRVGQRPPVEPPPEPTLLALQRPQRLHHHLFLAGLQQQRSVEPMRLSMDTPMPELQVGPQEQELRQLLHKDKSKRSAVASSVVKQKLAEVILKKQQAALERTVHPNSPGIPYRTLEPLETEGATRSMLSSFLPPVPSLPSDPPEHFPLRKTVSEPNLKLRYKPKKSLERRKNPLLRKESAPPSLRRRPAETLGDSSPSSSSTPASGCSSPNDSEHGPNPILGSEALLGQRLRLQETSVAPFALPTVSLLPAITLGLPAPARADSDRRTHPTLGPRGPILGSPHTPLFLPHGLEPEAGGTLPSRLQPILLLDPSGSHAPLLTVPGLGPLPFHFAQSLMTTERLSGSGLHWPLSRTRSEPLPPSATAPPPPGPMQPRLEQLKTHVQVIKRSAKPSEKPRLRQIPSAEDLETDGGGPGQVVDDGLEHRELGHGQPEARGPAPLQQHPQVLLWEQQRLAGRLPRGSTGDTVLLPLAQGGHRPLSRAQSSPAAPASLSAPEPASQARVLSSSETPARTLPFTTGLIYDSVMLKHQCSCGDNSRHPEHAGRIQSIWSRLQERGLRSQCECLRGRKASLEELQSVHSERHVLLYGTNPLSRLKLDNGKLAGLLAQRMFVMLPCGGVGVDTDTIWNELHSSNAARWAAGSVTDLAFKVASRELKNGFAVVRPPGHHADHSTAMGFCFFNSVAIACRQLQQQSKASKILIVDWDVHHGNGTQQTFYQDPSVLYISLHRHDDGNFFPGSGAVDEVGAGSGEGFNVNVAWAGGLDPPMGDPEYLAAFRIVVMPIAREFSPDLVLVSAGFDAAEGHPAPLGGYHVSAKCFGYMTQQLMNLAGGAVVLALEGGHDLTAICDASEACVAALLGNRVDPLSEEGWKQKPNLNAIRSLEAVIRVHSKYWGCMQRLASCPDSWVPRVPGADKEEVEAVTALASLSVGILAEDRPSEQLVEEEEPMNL

Histone deacetylase 8 = molecular target: T2, Histone deacetylase 8 (Homo sapiens, UniProt Q9BY41); assay: Inhibition of human HDAC-8 using RHK(Ac)K(Ac) as substrate
T2 sequence (Q9BY41 whole entry): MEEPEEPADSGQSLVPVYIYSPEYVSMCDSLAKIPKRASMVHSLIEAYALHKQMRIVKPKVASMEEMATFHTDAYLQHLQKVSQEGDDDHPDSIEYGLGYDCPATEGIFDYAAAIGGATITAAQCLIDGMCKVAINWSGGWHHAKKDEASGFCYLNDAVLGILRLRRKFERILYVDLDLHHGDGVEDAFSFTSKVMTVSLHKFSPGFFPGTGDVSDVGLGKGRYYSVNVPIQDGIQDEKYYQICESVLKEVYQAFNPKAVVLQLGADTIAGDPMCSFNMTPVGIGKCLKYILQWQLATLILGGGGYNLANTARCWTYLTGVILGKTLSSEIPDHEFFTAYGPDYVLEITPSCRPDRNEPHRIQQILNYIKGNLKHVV

[3] = molecular target: T3, Polyamine deacetylase HDAC10 (Homo sapiens, UniProt Q969S8); assay: Inhibition of human HDAC-10 using RHKK(Ac) as substrate
T3 sequence (Q969S8 whole entry): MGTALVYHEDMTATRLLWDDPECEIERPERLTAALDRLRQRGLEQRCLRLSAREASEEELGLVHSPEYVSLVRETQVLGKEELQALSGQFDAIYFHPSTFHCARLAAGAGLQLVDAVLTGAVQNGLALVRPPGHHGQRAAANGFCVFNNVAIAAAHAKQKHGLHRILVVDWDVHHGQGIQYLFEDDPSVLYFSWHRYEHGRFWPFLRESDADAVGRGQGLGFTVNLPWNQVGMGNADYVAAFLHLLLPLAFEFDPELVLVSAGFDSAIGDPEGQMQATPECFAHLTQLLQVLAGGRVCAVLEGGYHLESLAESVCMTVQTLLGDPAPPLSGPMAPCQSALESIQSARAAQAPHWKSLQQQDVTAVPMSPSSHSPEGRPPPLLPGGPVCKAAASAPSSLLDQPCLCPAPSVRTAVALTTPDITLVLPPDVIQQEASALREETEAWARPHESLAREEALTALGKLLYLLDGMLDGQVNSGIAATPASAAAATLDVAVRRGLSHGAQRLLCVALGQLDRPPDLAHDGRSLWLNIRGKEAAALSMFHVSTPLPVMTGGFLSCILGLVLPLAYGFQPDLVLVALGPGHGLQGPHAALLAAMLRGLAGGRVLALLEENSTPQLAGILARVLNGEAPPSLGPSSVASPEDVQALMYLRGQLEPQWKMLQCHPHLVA

Histone deacetylase 11 = molecular target: T4, Histone deacetylase 11 (Homo sapiens, UniProt Q96DB2); assay: Inhibition of human HDAC-11 using RHKK(Ac) as substrate
T4 sequence (Q96DB2 whole entry): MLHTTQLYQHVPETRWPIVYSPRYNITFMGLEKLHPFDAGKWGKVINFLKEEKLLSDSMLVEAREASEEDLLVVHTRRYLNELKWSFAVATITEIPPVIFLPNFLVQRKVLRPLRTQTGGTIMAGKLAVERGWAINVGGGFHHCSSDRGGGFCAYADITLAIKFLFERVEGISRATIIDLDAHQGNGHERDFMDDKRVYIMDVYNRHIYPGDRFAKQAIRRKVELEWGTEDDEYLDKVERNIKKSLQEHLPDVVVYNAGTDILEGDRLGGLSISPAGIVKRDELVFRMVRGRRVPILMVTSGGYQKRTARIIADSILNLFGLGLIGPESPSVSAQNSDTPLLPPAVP

Sequence of Histone deacetylase 1 (Q13547 whole entry): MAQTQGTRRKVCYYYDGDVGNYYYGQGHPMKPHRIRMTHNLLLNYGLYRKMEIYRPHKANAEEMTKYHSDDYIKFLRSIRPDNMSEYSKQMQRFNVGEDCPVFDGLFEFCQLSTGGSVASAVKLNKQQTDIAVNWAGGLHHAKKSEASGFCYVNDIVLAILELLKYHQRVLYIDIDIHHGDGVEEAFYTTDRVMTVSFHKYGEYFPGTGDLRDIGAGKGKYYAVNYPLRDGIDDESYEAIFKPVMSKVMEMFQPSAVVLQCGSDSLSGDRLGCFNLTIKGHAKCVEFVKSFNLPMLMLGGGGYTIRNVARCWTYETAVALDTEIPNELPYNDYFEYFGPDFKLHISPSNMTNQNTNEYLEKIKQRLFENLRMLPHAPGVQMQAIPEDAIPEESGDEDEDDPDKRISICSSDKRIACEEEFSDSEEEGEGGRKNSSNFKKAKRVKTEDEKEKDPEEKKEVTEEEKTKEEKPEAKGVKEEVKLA

`CC(C)c1cc(C(=O)N2CCc3onc(C(=O)NCCCCCCC(=O)NO)c3C2)c(O)cc1O` gave an IC50 (Histone deacetylase 1) of 2030 nM, an IC50 (NCI-H460) of 3900 nM and an IC50 [1] of 33 nM. For the same compound, the IC50 (Histone deacetylase 2) was 9490 nM, the IC50 [2] was 4230 nM and the IC50 (Histone deacetylase 4) was 75900 nM. It also gave an IC50 (Histone deacetylase 5) of 1580 nM, an IC50 (Histone deacetylase 7) of 2510 nM and an IC50 (Histone deacetylase 8) of 1760 nM. It also gave an IC50 [3] of 886 nM and an IC50 (Histone deacetylase 11) of 521 nM.
